Laboratory results as given in ChEMBL document CHEMBL1153712, “Design, synthesis and bioactivity of catechin/epicatechin and 2-azetidinone derived chimeric molecules” (2009).
Calls of active or inactive are those of the source. No cut-off for these calls is given here.

How the values were obtained:
[1] = biological target: T1, Ribonuclease pancreatic (Bos taurus) (UniProt P61823); assay: Inhibition of bovine pancreatic RNase A assessed as degradation of 28s rRNA after 1 hr by agarose gel based assay
T1 sequence (whole entry): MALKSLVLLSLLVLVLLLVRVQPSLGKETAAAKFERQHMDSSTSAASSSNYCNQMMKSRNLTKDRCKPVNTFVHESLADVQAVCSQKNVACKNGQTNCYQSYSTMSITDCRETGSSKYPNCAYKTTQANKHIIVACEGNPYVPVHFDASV
How it was run: (§1)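 Qualitative agarose-gel assay. RNase A was preincubated with compounds for 1 h at 37 °C. RNA substrate was then added and digested for 15 minutes. Samples were mixed with 40% sucrose and 0.25% bromophenol blue in 1× TAE and run on a 1.1% agarose gel. Degradation of 28S and 18S rRNA bands was scored.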

Escherichia coli = assay: Antibacterial activity against Escherichia coli at 1 mmol after 48 hrs by disk diffusion assay; assay type: functional
How it was run: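 Disc diffusion on agar. A colony was grown in nutrient broth for 2.5 h and spread over dried plates. Sterile 6 mm paper discs carried 1 mmol of compound. Plates were held at 37 °C and read at 48 h for inhibition-zone diameter. Controls were ampicillin (standard) and a DMSO-only disc.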

[2] = biological target: T1, Ribonuclease pancreatic (Bos taurus); assay: Inhibition of bovine pancreatic RNase A assessed as degradation of 18s rRNA after 1 hr by agarose gel based assay; how it was run: as §1

| Compound | inhibition [1] | diameter of the inhibition zone (DIZ) (Escherichia coli) | Inhibition (qualitative, active/not active) [2] | Activity (Escherichia coli) |
| --- | --- | --- | --- | --- |
| COc1ccc([C@@H]2[C@H](CCn3cc(CO[C@H]4Cc5c(O)cc(O)cc5O[C@@H]4c4ccc(O)c(O)c4)nn3)C(=O)N2c2ccccc2)cc1 (mixture of isomers) | inactive | 6 mm | Active |  |
| O=C1[C@@H](CCn2cc(CO[C@@H]3Cc4c(O)cc(O)cc4O[C@@H]3c3ccc(O)c(O)c3)nn2)[C@@H](c2ccccc2)N1c1ccccc1 (mixture of isomers) | inactive | 9 mm | Active |  |
| Oc1cc(O)c2c(c1)O[C@H](c1ccc(O)c(O)c1)[C@H](O)C2 |  |  | inactive |  |
| [N-]=[N+]=NCC[C@@H]1C(=O)N(c2ccccc2)[C@@H]1c1ccccc1 |  |  |  | inactive |
| Oc1cc(O)c2c(c1)O[C@H](c1ccc(O)c(O)c1)[C@@H](O)C2 |  |  | inactive |  |
| O=C1[C@@H](CCn2cc(CO[C@H]3Cc4c(O)cc(O)cc4O[C@@H]3c3ccc(O)c(O)c3)nn2)[C@@H](c2ccccc2)N1c1ccccc1 (mixture of isomers) | inactive | 9 mm | Active |  |
| COc1ccc([C@@H]2[C@H](CCO)C(=O)N2c2ccccc2)cc1 |  |  |  | inactive |
| O=C1[C@@H](CCO)[C@@H](c2ccccc2)N1c1ccccc1 |  |  |  | inactive |
| COc1ccc([C@@H]2[C@H](CCn3cc(CO[C@@H]4Cc5c(O)cc(O)cc5O[C@@H]4c4ccc(O)c(O)c4)nn3)C(=O)N2c2ccccc2)cc1 (mixture of isomers) | inactive | 6 mm | Active |  |
| COc1ccc([C@@H]2[C@H](CCN=[N+]=[N-])C(=O)N2c2ccccc2)cc1 |  |  |  | inactive |
